The record followed here is ChEMBL document CHEMBL3808393, “Discovery of Potent and Selective Agonists of δ Opioid Receptor by Revisiting the "Message-Address" Concept” (ACS Med Chem Lett, 2016).

Experiment [1] deals with T1, Mu-type opioid receptor (Homo sapiens, UniProt P35372). In words: Displacement of [3H]DAMGO from human MOR expressed in CHO cell membranes after 60 mins. On the technique in general: Displacement assays read how much labelled ligand stays bound in the presence of the test substance.
T1 sequence (P35372 whole entry): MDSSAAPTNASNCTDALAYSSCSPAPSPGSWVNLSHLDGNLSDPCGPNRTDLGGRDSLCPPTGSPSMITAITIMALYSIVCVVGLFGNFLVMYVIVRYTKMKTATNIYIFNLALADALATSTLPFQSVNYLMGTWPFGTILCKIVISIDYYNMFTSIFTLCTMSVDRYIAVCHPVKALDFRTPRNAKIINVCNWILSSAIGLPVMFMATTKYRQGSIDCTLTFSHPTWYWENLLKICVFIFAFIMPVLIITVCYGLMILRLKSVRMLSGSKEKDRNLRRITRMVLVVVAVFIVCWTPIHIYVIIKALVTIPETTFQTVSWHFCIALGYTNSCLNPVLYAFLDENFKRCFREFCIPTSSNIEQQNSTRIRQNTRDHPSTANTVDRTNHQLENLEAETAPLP
In experiment [2] the target is T2, Kappa-type opioid receptor (Homo sapiens, UniProt P41145). Kind of experiment: Displacement of [3H]U69593 from human KOR expressed in CHO cell membranes at 1 uM after 60 mins. The method in brief: (§1)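 Competitive radioligand inhibition binding. […] DOR used [3H]DPDPE on membranes of CHO cells expressing human DOR. KOR used [3H]U69593 on CHO cells expressing human KOR. […] Each compound was run three times, mean ± SEM.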
T2 sequence (P41145 whole entry): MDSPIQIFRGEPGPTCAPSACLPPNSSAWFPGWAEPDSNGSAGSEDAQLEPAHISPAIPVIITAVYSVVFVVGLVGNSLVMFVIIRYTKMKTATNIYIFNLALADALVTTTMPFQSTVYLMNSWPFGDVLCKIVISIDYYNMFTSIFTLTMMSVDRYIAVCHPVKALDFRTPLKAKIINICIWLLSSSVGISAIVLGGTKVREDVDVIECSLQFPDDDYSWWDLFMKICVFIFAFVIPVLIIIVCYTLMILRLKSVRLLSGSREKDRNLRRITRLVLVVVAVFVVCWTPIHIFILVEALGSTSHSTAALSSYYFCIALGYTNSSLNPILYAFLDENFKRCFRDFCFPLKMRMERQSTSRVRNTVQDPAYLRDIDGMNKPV

Experiment [3] concerns the target T3, Delta-type opioid receptor (Homo sapiens, UniProt P41143). Kind of experiment: Displacement of [3H]DPDPE from human DOR expressed in CHO cell membranes at 1 uM after 60 mins. Put shortly: as §1
Experiment [4] addresses T2, Kappa-type opioid receptor. Kind of experiment: Displacement of [3H]U69593 from human KOR expressed in CHO cell membranes after 60 mins.
For experiment [5], the target named is T3, Delta-type opioid receptor. Kind of experiment: Displacement of [3H]DPDPE from human DOR expressed in CHO cell membranes after 60 mins.
Experiment [6] addresses T3, Delta-type opioid receptor. Kind of experiment: Agonist activity at human DOR expressed in CHO cell membranes after 60 mins by [35S]GTP-gamma-S binding assay. The method in brief: (§2)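 Receptor activation by standard [35S]GTP-γ-S binding. Each compound was assayed three times and reported as mean ± SEM.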
In experiment [7] the target is T1, Mu-type opioid receptor. In words: Agonist activity at human MOR expressed in CHO cell membranes after 60 mins by [35S]GTP-gamma-S binding assay. Put shortly: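 [35S]GTP-γ-S binding read-out of G-protein activation. Each compound assayed three times, with values given as mean ± standard error of the mean.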
Experiment [8] addresses T1, Mu-type opioid receptor. Kind of experiment: Displacement of [3H]DAMGO from human MOR expressed in CHO cell membranes at 1 uM after 60 mins.
The target of experiment [9] is T2, Kappa-type opioid receptor. In words: Agonist activity at human KOR expressed in CHO cell membranes after 60 mins by [35S]GTP-gamma-S binding assay. Put shortly:
as §2
(In general: GTPγS is a poorly hydrolysed GTP analogue; its binding reports G protein activation.)

Molecules are shown by their SMILES. pEC50, pKi: −log10 of the molar value. A value given as a limit tells only on which side of the number the result lay.

T3 sequence (P41143 whole entry): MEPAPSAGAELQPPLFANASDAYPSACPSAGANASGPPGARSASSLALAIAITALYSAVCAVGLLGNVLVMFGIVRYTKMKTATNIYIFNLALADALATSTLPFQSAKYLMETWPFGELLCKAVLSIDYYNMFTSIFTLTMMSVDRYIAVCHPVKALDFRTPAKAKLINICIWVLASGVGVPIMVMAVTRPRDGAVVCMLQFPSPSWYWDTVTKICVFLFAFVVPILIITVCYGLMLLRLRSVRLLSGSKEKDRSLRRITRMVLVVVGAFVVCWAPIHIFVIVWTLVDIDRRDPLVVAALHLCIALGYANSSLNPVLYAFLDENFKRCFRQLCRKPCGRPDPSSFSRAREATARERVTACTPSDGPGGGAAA

One may read the pKi as the Ki on a negative log10 scale, so that one unit is a factor of ten. A high value points to a small Ki. What is called inhibition is the share of the control response that was lost under treatment. Lower therefore signals a weak effect. Compound `COc1cccc([C@@]2(O)c3ccc(-c4ccccc4C)cc3CC[C@@H]2CN(C)C)c1` gave a pKi in experiment [1] of under 5.00. Also, the inhibition turned out to be 16.2% in experiment [2] and 13% in experiment [3].

Consider `COc1cccc([C@@]2(O)c3ccc(-c4ccccc4OC)cc3CC[C@@H]2CN(C)C)c1`, for which the negative logarithm of the Ki (pKi) in experiment [1] and in experiment [4] was under 5.00 each time. Also, in experiment [3], the inhibition is 37.9%.

As for `COc1cccc([C@@]2(O)c3ccc(-c4ccc(C(F)(F)F)cc4)cc3CC[C@@H]2CN(C)C)c1`, the negative logarithm of the Ki (pKi) in experiment [1], in experiment [5] and in experiment [4] was under 5.00 throughout.

With `COc1cccc(-c2ccc3c(c2)CC[C@H](CN(C)C)[C@@]3(O)c2cccc(OC)c2)c1`, the negative logarithm of the Ki (pKi) in experiment [1], in experiment [5] and in experiment [4] was under 5.00 each time.

Turning to `COc1ccccc1-c1ccc2c(c1)CCC(CN(C)C)C2(O)c1cccc(O)c1` (single isomer, unassigned; (+)), the pKi in experiment [1] (cho), in [5] and in experiment [4] (cho) was under 5.00 in each case.

Broadly, the pEC50 is the EC50 on a negative log10 scale, so that one unit is a factor of ten. For orientation: Emax means the greatest response seen or fitted, relative to the assay's reference. Take `COc1ccccc1-c1ccc2c(c1)CC[C@H](CN(C)C)[C@@]2(O)c1cccc(O)c1`: the negative logarithm of the Ki (pKi) in experiment [1] was under 5.00. Besides, in experiment [6], the pEC50 is 8.03 and the Emax worked out at 230%. This compound also had a negative-log Ki (pKi) in experiment [5] of 8.33. Also, the inhibition in experiment [2] is 17.7%.

For `COc1ccc(-c2ccc3c(c2)CC[C@H](CN(C)C)[C@@]3(O)c2cccc(O)c2)cc1`, the pKi in experiment [1] and in [4] was under 5.00 each time. In [3], this compound returned an inhibition of 32%.

For the compound `CN(C)C[C@H]1CCc2cc(-c3ccc(C(F)(F)F)cc3)ccc2[C@]1(O)c1cccc(O)c1`, the pKi in experiment [1], in [5] and in experiment [4] was under 5.00 in each case.

With `COc1cccc(-c2ccc3c(c2)CC[C@H](CN(C)C)[C@@]3(O)c2cccc(O)c2)c1`, in experiment [1], the negative logarithm of the Ki (pKi) was under 5.00. The inhibition in [2] came to 15%; in [3] it was 43%.

In the case of `CN(C)C[C@H]1CCc2cc(-c3ccc(Cl)c(Cl)c3)ccc2[C@]1(O)c1cccc(O)c1`, the pKi in [1], in [5] and in experiment [4] was under 5.00 in each case.

With `COc1cccc([C@@]2(O)c3ccc(-c4ccc(Cl)cc4)cc3CC[C@@H]2CN(C)C)c1`, the negative-log Ki (pKi) in [1], in experiment [5] and in experiment [4] was under 5.00 in each case.

Compound `COc1ccccc1-c1ccc2c(c1)CCC(CN(C)C)C2(O)c1cccc(O)c1` (single isomer, unassigned; (-)) [listing 1 of 2 here] came in with a maximum response (Emax) in experiment [6] of 205%.

As for `CN(C)C[C@H]1CCCC[C@]1(O)c1cccc(O)c1` (racemic) [O-DESMETHYL TRAMADOL], the pKi in experiment [5] and in experiment [4] was under 5.00 throughout. This compound came in with a maximal response (Emax) in [7] of 220%.

Consider `CN(C)C[C@H]1CCc2cc(-c3ccccc3Cl)ccc2[C@]1(O)c1cccc(O)c1`, for which the pKi is under 5.00 in experiment [1], 6.80 in [5] and under 5.00 in experiment [4]. Also, the pEC50 in experiment [6] is 6.02. The compound further came in with an Emax in experiment [6] of 216%.

Turning to `CN(C)C[C@H]1CCc2cc(-c3ccccc3F)ccc2[C@]1(O)c1cccc(O)c1`, the pKi was under 5.00 in [1], 6.14 in experiment [5] and under 5.00 in experiment [4]. Further, the pEC50 in experiment [6] was 5.80. Also, the Emax in experiment [6] stood at 172%.

As for `CN(C)C[C@H]1CCc2cc(-c3ccccc3OC(F)(F)F)ccc2[C@]1(O)c1cccc(O)c1`, the pKi is under 5.00 in experiment [1], 6.59 in experiment [5] and under 5.00 in experiment [4]. The compound further had a negative logarithm of the EC50 (pEC50) in experiment [6] of 6.00. Besides, the maximum response (Emax) in experiment [6] was 215%.

With `CN(C)C[C@H]1CCc2cc(-c3ccccc3)ccc2[C@]1(O)c1cccc(O)c1`, the inhibition in experiment [8] was found to be 20%. For the same compound, in experiment [9], the negative-log EC50 (pEC50) was 6.24 and the Emax is 187%. This compound gave a pKi in experiment [4] of 6.85. The same compound came in with an inhibition in experiment [3] of 22%.

In the case of `COc1ccc(-c2ccc3c(c2)CC[C@H](CN(C)C)[C@@]3(O)c2cccc(OC)c2)cc1`, the pKi in experiment [1], in experiment [5] and in [4] was under 5.00 each time.

For the compound `COc1cccc([C@@]2(O)c3ccc(-c4ccc(Cl)c(Cl)c4)cc3CC[C@@H]2CN(C)C)c1`, the negative logarithm of the Ki (pKi) in [1], in [5] and in experiment [4] was under 5.00 in each case.

`CN(C)C[C@H]1CCc2cc(-c3ccc(Cl)cc3)ccc2[C@]1(O)c1cccc(O)c1`: the pKi in experiment [1] was under 5.00. The inhibition came out at 8.9% in [2] and 17% in [3].

Consider `COc1ccccc1-c1ccc2c(c1)CCC(CN(C)C)C2(O)c1cccc(O)c1` (single isomer, unassigned; (-)) [listing 2 of 2 here], for which the pKi in experiment [1] is under 5.00; in [5], 8.57; in experiment [4], under 5.00. In addition, in experiment [6], the pEC50 is 8.59.

`COc1cccc([C@@]2(O)CCCC[C@@H]2CN(C)C)c1` (racemic) [(R,R)-TRAMADOL] had an inhibition in [8] of 9.6%. Further, the pKi in [5] and in [4] was under 5.00 each time.

Consider `COc1cccc([C@@]2(O)c3ccc(-c4ccccc4)cc3CC[C@@H]2CN(C)C)c1`, for which the pKi in experiment [1] and in [5] was under 5.00 each time. Also, the inhibition in experiment [2] stood at 37%.

As to `CN(C)C[C@H]1CCc2cc(-c3ccccc3C(F)(F)F)ccc2[C@]1(O)c1cccc(O)c1`, the values for the pKi in experiment [1], in experiment [5] and in [4] were under 5.00, 7.19 and under 5.00, respectively. Further, the negative-log EC50 (pEC50) in experiment [6] is 6.05. For the same compound, in [6], the Emax stood at 217%.

On to `Cc1ccccc1-c1ccc2c(c1)CC[C@H](CN(C)C)[C@@]2(O)c1cccc(O)c1`, for which the negative logarithm of the Ki (pKi) in [1] is under 5.00; in [5], 6.85; in [4], under 5.00. For the same compound, the pEC50 in experiment [6] is 6.31. For the same compound, the maximum response (Emax) in experiment [6] turned out to be 199%.
